This note sets out measurements from ChEMBL document CHEMBL1122852, “Imidazo[1,5-d][1,2,4]triazines as potential antiasthma agents” (J Med Chem, 1985).

Molecules are shown by their SMILES.

For the first experiment, the species on record is Homo sapiens. Briefly: Inhibitory activity against histamine release from antigen-challenged, sensitized human basophils.
Details: not given
The class given is functional. A digest of the protocol:
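Histamine release was induced by antigen challenge of sensitized human basophils in vitro. Compounds were first screened at a single concentration. Those reducing release by more than 50% went on to concentration-response testing to estimate IC50. Values are given with standard error and number of experiments.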
`C=CCn1nc(C)c2c(C)nc(CCC)n2c1=O`: the IC50 – broadly, the concentration that inhibits the measured activity by half – was more than 48 µM.

The same experiment, now with this note: Homo sapiens.
For `Oc1nncc2cnc(-c3ccccc3)n12`, the IC50 was more than 48 µM.

For the compound `c1ncn2c(N3CCCCC3)nncc12`, the half-inhibitory concentration (IC50) was more than 48 µM.

For `C=CCn1ncc2c(CC)ncn2c1=O`, the IC50 was more than 48 µM.

With `Cc1nc(C(C)C)n2c(S)nncc12`, the IC50 is more than 48 µM.

Consider `CCc1nc(C)c2c(-c3ccccc3)nnc(SC)n12`, for which the IC50 was more than 48 µM.

Turning to `CCCc1nc(C)c2c(C)nn(CC(=O)c3ccccc3)c(=O)n12`, the IC50 was more than 48 µM.

With `CCc1nnc(S)n2c(C(C)CC)nc(C)c12` (configuration not stated), the half-inhibitory concentration (IC50) was more than 48 µM.

On to `CCCc1nnc(O)n2c(C)nc(C)c12`, for which the IC50 is more than 48 µM.

As to `CCCc1nc(C)c2c(C)nn(CC(=O)O)c(=O)n12`, the IC50 was more than 48 µM.

For the compound `CCCC1NN=C(SC)n2c1cnc2C` (configuration not stated), the 50% inhibitory concentration (IC50) was more than 48 µM.

In the case of `CCCc1nc(Br)c2c(Br)nnc(O)n12`, the IC50 was determined as 48 µM.

For `C=CCn1ncc2c(C)nc(CCC)n2c1=O`, the IC50 was found to be 40 µM.

As for `Oc1nncc2cncn12`, the IC50 was more than 48 µM.

For `CCCc1nn(C)c(=O)n2c(CCC)nc(C)c12`, the IC50 was 18 µM.

As to `Cc1ncn2c(NN)nncc12`, the IC50 is more than 48 µM.

For `COCc1ncc2cnnc(SC)n12`, the IC50 was more than 48 µM.

For the compound `CCCOc1ccccc1-c1ncc2cnnc(O)n12`, the IC50 is more than 48 µM.

As to `CCCc1nc(C)c2cnnc(NCCN(C)C)n12`, the IC50 was more than 48 µM.

With `CN1CCN(c2nncc3cncn23)CC1`, the half-maximal inhibitory concentration (IC50) is more than 48 µM.

As to `C=CCSc1nncc2cnc(-c3ccccc3)n12`, the IC50 was more than 48 µM.

In the case of `CCCc1ncn2c(SC)nncc12`, the IC50 was more than 48 µM.

In the case of `Cc1nc(-c2ccccc2)n2c(O)nncc12`, the IC50 was more than 48 µM.

`C=CCn1ncc2c(CCC)ncn2c1=O`: the IC50 was more than 48 µM.

On to `CCCc1nnc(S)n2c(CCC)nc(C)c12`, for which the IC50 was more than 48 µM.

Regarding `Cc1ncn2c(Nc3cccnc3)nncc12`, the IC50 was more than 48 µM.

For the compound `C=CCn1ncc2c(C)nc(C(C)C)n2c1=O`, the IC50 is more than 48 µM.

For the compound `Cc1nc(CC(C)(C)C)n2c(O)nncc12`, the IC50 was more than 48 µM.

On to `C=CCn1ncc2c(C)ncn2c1=O`, for which the IC50 is more than 48 µM.

Consider `CCOC(=O)CSc1nncc2cnc(C)n12`, for which the IC50 was found to be 52 µM.

For the compound `CCCc1ncc2cnnc(SC)n12`, the IC50 was more than 48 µM.

In the case of `CC(C)c1ncn2c(O)nncc12`, the half-inhibitory concentration (IC50) is more than 48 µM.

For `CCCc1nc(C)c2c(C3CC3)nnc(O)n12`, the IC50 is more than 48 µM.

In the case of `C=CCn1ncc2cnc(C)n2c1=S`, the IC50 was more than 48 µM.

In the case of `CSc1nnc(-c2ccccc2)c2c(C)nc(C(C)C)n12`, the IC50 is more than 48 µM.

For the compound `Cc1nc(C)n2c(=O)n(C)ncc12`, the IC50 was more than 48 µM.

`CCCCc1nnc(O)n2c(CCC)nc(C)c12`: the IC50 was more than 48 µM.

On to `COCc1nc(C)c2cnnc(S)n12`, for which the IC50 was more than 48 µM.

For `CCCc1nc(C)c2c(C)nn(CCC)c(=O)n12`, the half-inhibitory concentration (IC50) was more than 48 µM.

Consider `CCc1nnc(O)n2c(C(C)CC)nc(C)c12` (configuration not stated), for which the IC50 turned out to be 45 µM.

Regarding `C=CCn1ncc2c(Br)nc(CCC)n2c1=O`, the concentration for half-maximal inhibition (IC50) is more than 48 µM.

For `CCCc1nc(C)c2c(CC)nnc(SC)n12`, the IC50 is more than 48 µM.

Regarding `COCc1ncc2cnnc(O)n12`, the IC50 is more than 48 µM.

As for `C=CCn1ncc2c(CC)ncn2c1=S`, the IC50 is more than 48 µM.

Turning to `CCc1nnc(O)n2c(CC)nc(C)c12`, the IC50 turned out to be 24 µM.

In the case of `CC(C)c1ncn2c(S)nncc12`, the IC50 was more than 48 µM.

For the compound `C=CCn1ncc2c(C)nc(CC)n2c1=O`, the IC50 is more than 48 µM.

For the compound `Cc1nc(C(C)C)n2c(O)nnc(-c3ccccc3)c12`, the half-inhibitory concentration (IC50) is more than 48 µM.

Consider `CCCc1nc(C)c2cnn(C/C=C/C(=O)OCC)c(=O)n12`, for which the IC50 was more than 48 µM.

With `CN(C)CCNc1nncc2cncn12`, the IC50 is more than 48 µM.

With `O/C(=C/c1nncc2cncn12)c1ccccc1`, the IC50 was 38 µM.

Turning to `CCCc1nc(C)c2cnnc(SCC(=O)OCC)n12`, the IC50 was more than 48 µM.

`CCCc1ncc2c(C)nnc(O)n12`: the IC50 was more than 48 µM.

In the case of `C=CCSc1nncc2cnc(COC)n12`, the IC50 was 79 µM.

On to `CCCc1nc(C)c2n1C(SC)=NNC2c1ccccc1` (configuration not stated), for which the IC50 was more than 48 µM.

As to `Oc1nnc(-c2ccccc2)c2cncn12`, the IC50 was 19 µM.

In the case of `CCCc1nnc(O)n2c(C)ncc12`, the IC50 was more than 48 µM.

`CSc1nncc2c(C(C)C)ncn12`: the IC50 is more than 48 µM.

For the compound `C=CCSc1nncc2cnc(C)n12`, the IC50 turned out to be 61 µM.

Consider `O=C(CSc1nncc2cncn12)c1ccccc1`, for which the concentration for half-maximal inhibition (IC50) is more than 48 µM.

Regarding `CCc1ncn2c(S)nncc12`, the IC50 is more than 48 µM.

As to `CCCc1nc(Br)c2cnnc(O)n12`, the IC50 is more than 48 µM.

As to `Sc1nncc2cncn12`, the IC50 is more than 48 µM.

For `CNc1nncc2c(C)ncn12`, the IC50 is more than 48 µM.

As for `COCc1ncc2n1C(NCCN(C)C)NN=C2NCCN(C)C` (configuration not stated), the IC50 is more than 48 µM.

As for `C=CCn1ncc2c(C)nc(Cc3ccccc3)n2c1=O`, the IC50 is more than 48 µM.

Regarding `CCCc1ncc2c(C)nnc(SC)n12`, the half-inhibitory concentration (IC50) was more than 48 µM.

Turning to `Cc1ncn2c(NCc3ccco3)nncc12`, the IC50 was more than 48 µM.

In the case of `CSc1nncc2c(C)nc(C)n12`, the IC50 was more than 48 µM.

Regarding `Cc1ncc2cnnc(O)n12`, the IC50 is more than 48 µM.

Turning to `CCCc1nc(C)c2c(C(C)C)nnc(O)n12`, the IC50 was more than 48 µM.

Regarding `CSc1nncc2cnc(C)n12`, the IC50 was more than 48 µM.

Regarding `CCOC(=O)CSc1nncc2c(C)nc(C)n12`, the IC50 is more than 48 µM.

With `C=CCSc1nncc2c(C)nc(C)n12`, the IC50 amounted to 59 µM.

On to `CCOC(=O)CSc1nncc2c(C)ncn12`, for which the IC50 was more than 48 µM.

Take `CCCc1nc(C)n2c(O)nncc12`: the IC50 is more than 48 µM.

Consider `CCc1nc(C)c2cnn(CC)c(=O)n12`, for which the IC50 came out at 75.6 µM.

With `Sc1nncc2cnc(-c3ccccc3)n12`, the IC50 was more than 48 µM.

As to `CCCc1nc(C)c2c(-c3ccccc3)nnc(Nc3cc[nH]n3)n12`, the half-inhibitory concentration (IC50) is more than 48 µM.

Turning to `CCCc1ncn2c(Nc3cc[nH]n3)nncc12`, the IC50 was more than 48 µM.

On to `C=CCn1ncc2c(Br)nc(Cc3ccccc3)n2c1=O`, for which the IC50 was more than 48 µM.

Take `C=CCn1nc(C)c2c(C)nc(CCC)n2c1=O`: the IC50 turned out to be 69 µM.

Take `CCOC(=O)/C(=C(\O)OCC)c1nncc2cncn12`: the IC50 is more than 48 µM.

With `C(=C\CSc1nncc2cncn12)/CSc1nncc2cncn12`, the IC50 is more than 48 µM.

In the case of `Cc1nc(-c2ccccc2)n2c(S)nncc12`, the IC50 is more than 48 µM.

Regarding `CCO/C(O)=C\c1nncc2cncn12`, the IC50 was more than 48 µM.

For the compound `C=CCSc1nncc2c(CC)ncn12`, the IC50 is more than 48 µM.

With `CCOC(=O)C(C)Sc1nncc2cncn12` (configuration not stated), the IC50 is more than 48 µM.

With `CCCc1nnc(SC)n2c(CCC)nc(C)c12`, the IC50 is more than 48 µM.

For `CCCc1nc(C)c2cnnc(O)n12`, the IC50 came to 56.8 µM.

`CCCc1nc(C)c2cnn(CC(O)CO)c(=O)n12` (configuration not stated): the IC50 is more than 48 µM.

As for `CCn1ncc2c(C)nc(C(C)C)n2c1=O`, the IC50 is more than 48 µM.

Consider `CCCc1nc(C)c2cnnc(S)n12`, for which the IC50 stood at 10 µM.

Turning to `Cc1nc(C)n2c(O)nncc12`, the IC50 was more than 48 µM.

In the case of `C=CCn1ncc2cnc(COC)n2c1=O`, the IC50 was more than 48 µM.

With `c1ncn2c1C(NC1CCCC1)NN=C2NC1CCCC1` (configuration not stated), the IC50 is more than 48 µM.

For `CCOC(=O)Cn1ncc2cncn2c1=O`, the IC50 is more than 48 µM.

Turning to `CCc1nc(C)c2cnnc(S)n12`, the IC50 was more than 48 µM.

For `CCOC(=O)/C=C/CSc1nncc2cncn12`, the IC50 was more than 48 µM.

Regarding `Cc1nnc(S)n2cncc12`, the IC50 is more than 48 µM.

For `Oc1nnc(Br)c2c(Br)nc(Br)n12`, the IC50 was 27 µM.

Consider `Cn1ncc2cnc(Cc3ccccc3)n2c1=O`, for which the IC50 is more than 48 µM.

On to `C=CCn1ncc2c(C)nc(C(C)(C)C)n2c1=O`, for which the IC50 was more than 48 µM.

Consider `CCn1ncc2cncn2c1=S`, for which the IC50 is more than 48 µM.

In the case of `C=CCn1ncc2c(C)nc(C)n2c1=O`, the half-maximal inhibitory concentration (IC50) came to 73 µM.

On to `c1ncn2c(NC34CC5CC(CC(C5)C3)C4)nncc12`, for which the concentration for half-maximal inhibition (IC50) was more than 48 µM.

Turning to `CCCc1ncc2c(C)nnc(S)n12`, the IC50 is more than 48 µM.

In the case of `CCCc1nc(C)c2c(C)nn(C)c(=O)n12`, the IC50 is more than 48 µM.

As to `CCc1nc(C)c2c(-c3ccccc3)nnc(O)n12`, the IC50 was more than 48 µM.

Regarding `CCCc1nc(C)c2cnn(CC3CC3)c(=O)n12`, the IC50 was more than 48 µM.

Consider `Cc1ncn2c(S)nncc12`, for which the IC50 was more than 48 µM.

For the compound `CCOC(=O)CSc1nncc2cncn12`, the IC50 is more than 48 µM.

Turning to `c1coc(CNc2nncc3cncn23)c1`, the IC50 is more than 48 µM.

Take `CCOC(=O)Cn1ncc2c(C)ncn2c1=O`: the IC50 was more than 48 µM.

For `C=CCn1ncc2cnc(-c3ccc(OC)cc3)n2c1=O`, the IC50 was more than 48 µM.

As to `CCCc1ncc2cnnc(S)n12`, the IC50 was more than 48 µM.

Consider `c1nc(Nc2nncc3cncn23)n[nH]1`, for which the IC50 was 46 µM.

Take `C=CCn1ncc2c(C)nc(CCC)n2c1=S`: the IC50 is more than 48 µM.

For the compound `C=CCn1ncc2cnc(Cc3ccccc3)n2c1=O`, the IC50 was more than 48 µM.

In the case of `C=CCn1ncc2cncn2c1=O`, the IC50 is more than 48 µM.

As for `CCCc1ncn2c(O)nncc12`, the IC50 was more than 48 µM.

As for `CCCc1nc(C)c2c(C)nn(CC)c(=O)n12`, the IC50 is more than 48 µM.

Consider `CCCc1nc(C)c2cnn(C)c(=O)n12`, for which the IC50 is 20 µM.

Consider `CC(C)(C)c1ncc2cnnc(O)n12`, for which the IC50 was more than 48 µM.

`Cc1ncn2c(Nc3cccs3)nncc12`: the half-inhibitory concentration (IC50) is more than 48 µM.

Take `Cc1nc(C(C)C)n2c(O)nncc12`: the IC50 is more than 48 µM.

On to `CSc1nnc(-c2ccccc2)c2cncn12`, for which the IC50 was more than 48 µM.

For the compound `Oc1nncc2cnc(Cc3ccccc3)n12`, the IC50 was more than 48 µM.

Turning to `CSc1nncc2c(C)nc(C(C)C)n12`, the IC50 was more than 48 µM.

As to `CCCc1nc(C)c2cnn(CC(=O)OCC)c(=O)n12`, the IC50 was more than 48 µM.

As to `C=CCn1nc(CCC)c2c(C)nc(CCC)n2c1=O`, the concentration for half-maximal inhibition (IC50) was found to be 29 µM.

Turning to `Cc1nc(Cc2ccccc2)n2c(O)nncc12`, the IC50 is more than 48 µM.
